From ChEMBL document CHEMBL1133365, “Synthesis and class III type antiarrhythmic activity of 4-aroyl (and aryl)-l-aralkylpiperazines” (2000)

Assays:
Mustela putorius furo [1] = species: Mustela putorius furo; assay: Peak isometric tension during the basic stimulus trains (S1) during control and compound induced tension, expressed as percent control.; assay type: functional
Method in brief: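 Same preparation: buffer pH 7.3, 5% CO2/95% O2, 37 °C, timolol 0.1 mM, 3 msec constant-current stimulation. Isometric force was recorded, and peak tension was taken during the basic S1 stimulus trains. Readings were made at steady state, about 15 min after each concentration. The change is expressed as percent of control.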

Mustela putorius furo [2] = species: Mustela putorius furo; assay: Dose required to produce 20% increase in effective refractory period in male ferret.; assay type: functional
Method in brief: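 Isolated tissue in buffer (mM: KCl 4, MgCl2 1.0, NaHCO3 25, KH2PO4 1.2, CaCl2 2, dextrose 11), pH 7.3, gassed 5% CO2/95% O2, 37 °C. Timolol 0.1 mM present. Stimulated with 3 msec constant-current pulses. Duplicate control readings, then each concentration read at steady state (~15 min). EC20 is the mean dose giving a 20% rise in ERP, in μM.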

O=C(c1ccncc1)N1CCN(CCc2ccc([N+](=O)[O-])cc2)CC1
Tension (Mustela putorius furo [1]): 19%
EC20 (Mustela putorius furo [2]): 1 µM

O=C(c1ccc(Cl)cc1)C1CCN(CCc2ccc([N+](=O)[O-])cc2)CC1
Tension (Mustela putorius furo [1]): -4%
EC20 (Mustela putorius furo [2]): 0.3 µM

Nc1ccc(CCN2CCN(c3ccc(N)cc3)CC2)cc1
Tension (Mustela putorius furo [1]): -53%
EC20 (Mustela putorius furo [2]): >100 µM

O=C(CN1CCN(C(=O)c2ccc([N+](=O)[O-])cc2)CC1)Nc1ccc([N+](=O)[O-])cc1
Tension (Mustela putorius furo [1]): 5%
EC20 (Mustela putorius furo [2]): 0.035 µM

CS(=O)(=O)Nc1ccc(CCN2CCN(c3ccncc3)CC2)cc1
Tension (Mustela putorius furo [1]): 2%
EC20 (Mustela putorius furo [2]): 0.22 µM

O=[N+]([O-])c1ccc(CCN2CCN(c3ccccc3)CC2)cc1
Tension (Mustela putorius furo [1]): 10%
EC20 (Mustela putorius furo [2]): 0.8 µM

O=[N+]([O-])c1ccc(CCN2CCN(c3ccc([N+](=O)[O-])cc3)CC2)cc1
Tension (Mustela putorius furo [1]): 5%
EC20 (Mustela putorius furo [2]): 0.03 µM

O=[N+]([O-])c1ccc(CCN2CCN(c3ccc([N+](=O)[O-])cn3)CC2)cc1
Tension (Mustela putorius furo [1]): -21%
EC20 (Mustela putorius furo [2]): 1.3 µM

O=[N+]([O-])c1ccc(CCN2CCC(c3ccc([N+](=O)[O-])cc3)CC2)cc1
Tension (Mustela putorius furo [1]): 0%
EC20 (Mustela putorius furo [2]): 0.3 µM

CS(=O)(=O)Nc1ccc(C(=O)N2CCN(CCc3ccccc3)CC2)cc1
Tension (Mustela putorius furo [1]): 5%
EC20 (Mustela putorius furo [2]): 0.68 µM

O=C(c1ccc([N+](=O)[O-])s1)N1CCN(CCc2ccc([N+](=O)[O-])cc2)CC1
Tension (Mustela putorius furo [1]): 0%
EC20 (Mustela putorius furo [2]): 0.012 µM

O=C(c1ccc([N+](=O)[O-])cc1)N1CCN(CCOc2ccc([N+](=O)[O-])cc2)CC1
Tension (Mustela putorius furo [1]): 0%
EC20 (Mustela putorius furo [2]): 0.06 µM

Nc1ccc(CCN2CCC(c3ccc(N)cc3)CC2)cc1
Tension (Mustela putorius furo [1]): 15%
EC20 (Mustela putorius furo [2]): 2 µM

CN(CCOc1ccc(NS(C)(=O)=O)cc1)CCc1ccc(NS(C)(=O)=O)cc1 [DOFETILIDE]
Tension (Mustela putorius furo [1]): 5%
EC20 (Mustela putorius furo [2]): 0.015 µM

Cc1cccc(CCN2CCC(C(=O)c3ccc(NS(C)(=O)=O)cc3)CC2)n1
Tension (Mustela putorius furo [1]): 9%
EC20 (Mustela putorius furo [2]): 0.02 µM

O=C(c1ccc([N+](=O)[O-])cc1)N1CCN(CCc2ccc([N+](=O)[O-])s2)CC1
Tension (Mustela putorius furo [1]): -17%
EC20 (Mustela putorius furo [2]): 0.01 µM

CS(=O)(=O)Nc1ccc(OCCN2CCN(C(=O)c3ccc(NS(C)(=O)=O)cc3)CC2)cc1
Tension (Mustela putorius furo [1]): -13%
EC20 (Mustela putorius furo [2]): 15 µM

O=[N+]([O-])c1ccc(CCN2CCN(c3ccncc3)CC2)cc1
Tension (Mustela putorius furo [1]): 8%
EC20 (Mustela putorius furo [2]): 0.03 µM

CS(=O)(=O)Nc1ccc(C(=O)N2CCN(CCc3ccc([N+](=O)[O-])cc3)CC2)cc1
Tension (Mustela putorius furo [1]): 1%
EC20 (Mustela putorius furo [2]): 0.06 µM

Nc1ccc(OCCN2CCN(c3ccc(N)cc3)CC2)cc1
Tension (Mustela putorius furo [1]): -43%
EC20 (Mustela putorius furo [2]): >100 µM

O=C(c1ccc([N+](=O)[O-])cc1)N1CCN(CCc2ccccc2)CC1
Tension (Mustela putorius furo [1]): -8%
EC20 (Mustela putorius furo [2]): 0.16 µM

Nc1ccc(CCN2CCN(c3ccncc3)CC2)cc1
Tension (Mustela putorius furo [1]): 9%
EC20 (Mustela putorius furo [2]): 15 µM

CS(=O)(=O)Nc1ccc(CCN2CCN(C(=O)c3ccc([N+](=O)[O-])cc3)CC2)cc1
Tension (Mustela putorius furo [1]): 13%
EC20 (Mustela putorius furo [2]): 0.16 µM

O=C(c1ccc([N+](=O)[O-])cc1)N1CCN(Cc2ccc([N+](=O)[O-])cc2)CC1
Tension (Mustela putorius furo [1]): -44%
EC20 (Mustela putorius furo [2]): 3.5 µM

Nc1ccc(CCN2CCN(C(=O)c3ccc([N+](=O)[O-])cc3)CC2)cc1
Tension (Mustela putorius furo [1]): -14%
EC20 (Mustela putorius furo [2]): 1.4 µM

O=C(c1ccc([N+](=O)[O-])cc1)N1CCN(C(=O)c2ccc([N+](=O)[O-])cc2)CC1
Tension (Mustela putorius furo [1]): -6%
EC20 (Mustela putorius furo [2]): 7 µM

CC(C)NCC(O)c1ccc(NS(C)(=O)=O)cc1 (centres undefined) [SOTALOL]
Tension (Mustela putorius furo [1]): -13%
EC20 (Mustela putorius furo [2]): 3.5 µM

O=[N+]([O-])c1ccc(CCN2CCN(S(=O)(=O)c3ccc([N+](=O)[O-])cc3)CC2)cc1
Tension (Mustela putorius furo [1]): -24%
EC20 (Mustela putorius furo [2]): 1 µM

CS(=O)(=O)Nc1ccc(CCN2CCN(C(=O)c3ccc(NS(C)(=O)=O)cc3)CC2)cc1
Tension (Mustela putorius furo [1]): 1%
EC20 (Mustela putorius furo [2]): 2 µM

O=C(c1ccc([N+](=O)[O-])cc1)N1CCNCC1
Tension (Mustela putorius furo [1]): -33%
EC20 (Mustela putorius furo [2]): 20 µM

O=C(c1ccccc1)N1CCN(CCc2ccc([N+](=O)[O-])cc2)CC1
Tension (Mustela putorius furo [1]): -7%
EC20 (Mustela putorius furo [2]): 0.14 µM

O=C(c1ccc([N+](=O)[O-])o1)N1CCN(CCc2ccc([N+](=O)[O-])cc2)CC1
Tension (Mustela putorius furo [1]): -2%
EC20 (Mustela putorius furo [2]): 0.14 µM

O=C(c1ccc([N+](=O)[O-])cc1)N1CCN(CCc2ccc([N+](=O)[O-])cc2)CC1
Tension (Mustela putorius furo [1]): -3%
EC20 (Mustela putorius furo [2]): 0.003 µM

CS(=O)(=O)Nc1ccc(C(=O)N2CCN(CCOc3ccc(N(S(C)(=O)=O)S(C)(=O)=O)cc3)CC2)cc1
Tension (Mustela putorius furo [1]): -14%
EC20 (Mustela putorius furo [2]): 25 µM

O=[N+]([O-])c1ccc(N2CCN(CCc3ccccc3)CC2)cc1
Tension (Mustela putorius furo [1]): -6%
EC20 (Mustela putorius furo [2]): 0.5 µM

O=C(c1cccc([N+](=O)[O-])c1)N1CCN(CCc2ccc([N+](=O)[O-])cc2)CC1
Tension (Mustela putorius furo [1]): -7%
EC20 (Mustela putorius furo [2]): 0.27 µM

O=[N+]([O-])c1ccc(OCCN2CCN(c3ccc([N+](=O)[O-])cc3)CC2)cc1
Tension (Mustela putorius furo [1]): -27%
EC20 (Mustela putorius furo [2]): 0.35 µM
